From ChEMBL document CHEMBL1772955, “Synthesis, metabolic stability and antiviral evaluation of various alkoxyalkyl esters of cidofovir and 9-(S)-[3-hydroxy-2-(phosphonomethoxy)propyl]adenine” (Bioorg Med Chem, 2011) come the findings set out here.

Structures are written as SMILES.

In data set [1] the test system is Liver. The experiment in a line: Metabolic stability in human liver S9 fraction assessed as compound degradation at 10 uM after 90 mins by HPLC/MS/MS. As to conditions: s9, 1.5 h. In kind it is ADME, subcellular. The gist of the method:
(§1)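 Liver S9 fraction at 3 mg/mL protein in phosphate buffer, test article 1 μM or 10 μM final; 2 min equilibration at 37 °C, then reaction started with 1x NADPH regeneration system. Samples taken from time zero to 90 min into 1% ammonium hydroxide in N-propyl alcohol. Analysed by C8 HPLC with water/isopropyl alcohol (0.1% formic acid) gradient and ESI-MS. 7-Ethoxycoumarin run as positive control.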

For data set [2], the system named is Liver. The experiment in a line: Metabolic stability in human liver S9 fraction assessed as compound degradation at 1 uM after 90 mins by HPLC/MS/MS. In kind it is ADME, subcellular. As to conditions: s9, 1.5 h. The gist of the method:
as §1

Data set [3] is described as follows: Metabolic stability in human liver S9 fraction assessed as compound remaining at 1 uM after 90 mins by HPLC/MS/MS. Type of data set: ADME, subcellular. As to conditions: read-out: Stability. An outline of the steps:
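Liver S9 (human or monkey, 3 mg/mL protein, phosphate buffer) with test article at 1 or 10 μM final, pre-equilibrated about 2 min at 37 °C. Started with 1x NADPH regeneration system, sampled 0-90 min into 1% NH4OH in n-propanol. Held cold ≥48 h, centrifuged, C8 LC (water/isopropanol, 0.1% formic acid) with ESI-MS; 7-ethoxycoumarin as activity control.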

Data set [4] is described as follows: Selectivity index, ratio of CC50 for human HFF cells to EC50 for Vaccinia virus Copenhagen. Type of data set: toxicity, cell-based. As to conditions: read-out: Ratio CC50/EC50.
The test system of a further data set is Vaccinia virus. The experiment in a line: Antiviral activity against Vaccinia virus Copenhagen infected in human HFF cells after 3 days by plaque reduction assay. As to conditions: Orthopoxvirus vaccinia, 72 h. Type of data set: functional, organism-based.
Data set [5] is described as follows: Selectivity index, ratio of CC50 for human HFF cells to EC50 for Cowpox virus (Brighton Red). As to conditions: read-out: Ratio CC50/EC50. In kind it is toxicity, cell-based.
The subject of the next data set is HFF. The experiment in a line: Cytotoxicity against human HFF cells assessed as reduction in cell viability after 7 days by neutral red uptake assay. Type of data set: cell-based. As to conditions: 168 h. An outline of the steps: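 Uninfected HFF cells seeded at 2.5×10^4/well and grown 24 h to monolayer. Medium replaced by MEM/2% FBS containing graded compound concentrations; 7 d incubation. Cells stained with 0.01% neutral red, absorbance at 540 nm; CC50 interpolated as 50% viability loss.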

Data set [6] in a line: Antiviral activity against Cowpox virus (Brighton Red) infected in human HFF cells after 3 days by plaque reduction assay. In kind it is functional, cell-based. As to conditions: 72 h.
Data set [7] in a line: Selectivity index, ratio of CC50 for african green monkey BSC1 cells to EC50 for Ectromelia virus Moscow. As to conditions: read-out: Ratio CC50/EC50. In kind it is toxicity, cell-based, BSC-1.
In a further data set the test system is BSC-1. The experiment in a line: (§2) Cytotoxicity against african green monkey BSC1 cells after 2 to 4 hrs by MTS assay. In kind it is cell-based. As to conditions: chlorocebus aethiops, bsc-1. The gist of the method: (§3)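 BSC-1 cells (5000 per reaction) mixed with serial compound dilutions in DMEM/2% Fetal Clone II, without virus. At the set time point, MTS reagent added for 2-4 h and OD490 read. Viability taken relative to untreated cells; CC50 from concentration versus % viability plot.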

In a further data set the test system is Ectromelia virus Moscow. As to the kind of experiment: Antiviral activity against Ectromelia virus Moscow infected in african green monkey BSC1 cells after 4 to 5 days by plaque reduction assay. Type of data set: functional, organism-based. As to conditions: BSC-1.
Data set [8] in a line: as §2. In kind it is cell-based, BSC-1. As to conditions: chlorocebus aethiops, BSC1 cells. The gist of the method:
as §3

The test system of data set [9] is Liver. The experiment in a line: Metabolic stability in human liver S9 fraction assessed as compound disappearance at 10 uM after 90 mins by HPLC/MS/MS. Type of data set: ADME, subcellular. As to conditions: s9, 1.5 h. The gist of the method:
as §1

The subject of data set [10] is Liver. The experiment in a line: Metabolic stability in human liver S9 fraction assessed as compound disappearance at 1 uM after 90 mins by HPLC/MS/MS. As to conditions: s9, 1.5 h. Type of data set: ADME, subcellular. The gist of the method: as §1
For data set [11], the system named is Liver. In kind it is ADME, subcellular, Cavia porcellus, S9 fraction. As to conditions: guinea pig, s9, 1.5 h, 10 µM.
For data set [12], the system named is Liver. Type of data set: ADME, subcellular, Cavia porcellus, S9 fraction. As to conditions: guinea pig, s9, 1.5 h, 1 µM.
Data set [13] has as its system Liver. In kind it is ADME, subcellular, S9 fraction. As to conditions: rat, s9, 1.5 h, 10 µM.
The test system of data set [14] is Liver. In kind it is ADME, subcellular, S9 fraction. As to conditions: rat, s9, 1.5 h, 1 µM.

For `CC(C)CCCCCCCCCCCCCCOCCCOP(=O)(O)CO[C@H](CO)Cn1cnc2c(N)ncnc21`, the Stability result in the data set with Liver [1] and in the data set with Liver [2] was “Stable” each time. In addition, the remaining at 1.5 h, 1 µM in [3] came out at 91.3%. In addition, the selectivity ratio in data set [4] is 285; in data set [5], 285; in [7] it was 266. Moreover, the EC50 in the data set with Vaccinia virus came out at 40 nM; in data set [6], 40 nM; in the data set with Ectromelia virus Moscow, 44 nM. In addition, the 50% cytotoxic concentration (CC50) in the data set on HFF came out at 11400 nM; in the data set with BSC-1 it was 11700 nM.

`CC(C)CCCCCCCCCCCCCCOCCCOP(=O)(O)CO[C@H](CO)Cn1ccc(N)nc1=O`: the selectivity ratio in data set [4] is 75; in [5], 150; in [7], 1810. Further, the EC50 came out at 200 nM in the data set with Vaccinia virus, 100 nM in [6] and 43 nM with Ectromelia virus Moscow. Also, the CC50 in the data set on HFF amounted to 15000 nM; in the data set with BSC-1, 78000 nM.

As to `Nc1ccn(C[C@@H](CO)OCP(=O)(O)OCCCOCCCCCCCCCCCCCCC2CC2)c(=O)n1`, in data set [3], the remaining at 1.5 h, 1 µM is 88%. The selectivity ratio amounted to 187 in data set [4], 112 in data set [5] and 100 in data set [7]. The results for the concentration for a half-maximal effect (EC50) (in the data set with Vaccinia virus; in [6]; with Ectromelia virus Moscow) were 300 nM, 500 nM and 740 nM, respectively. Also, the results for the CC50 in the data set with HFF and in the data set on BSC-1 were 56000 nM and 74000 nM, respectively.

For `CCCCCCCCCCCCCCCCCCOC[C@@H](COP(=O)(O)CO[C@H](CO)Cn1ccc(N)nc1=O)OCc1ccccc1`, in data set [3], the remaining at 1.5 h, 1 µM stood at 92.3%. In addition, the selectivity ratio was 118 in data set [4], 157 in data set [5] and 1100 in data set [7]. Further, the EC50 in the data set on Vaccinia virus turned out to be 400 nM; in data set [6] it was 300 nM; with Ectromelia virus Moscow it was 30 nM. For the same compound, the half-maximal cytotoxic concentration (CC50) with HFF worked out at 47000 nM; in data set [8], 35000 nM.

Consider `CC(C)CCCCCCCCCCCCOCCCOP(=O)(O)CO[C@H](CO)Cn1ccc(N)nc1=O`, for which the results for the selectivity ratio in [4], in [5] and in [7] were 123, 123 and 210, respectively. In addition, the EC50 came to 300 nM in the data set on Vaccinia virus, 300 nM in data set [6] and 390 nM with Ectromelia virus Moscow. The CC50 in the data set on HFF amounted to 37000 nM; with BSC-1, 82000 nM.

Take `CC(C)CCCCCCCCCCCOCCCOP(=O)(O)CO[C@H](CO)Cn1ccc(N)nc1=O`: the selectivity ratio in data set [4] turned out to be 44; in [5], 55; in [7] it was 234. For the same compound, the figures for the EC50 (in the data set on Vaccinia virus; in data set [6]; with Ectromelia virus Moscow) were 1000 nM, 800 nM and 350 nM, respectively. Moreover, the CC50 in the data set on HFF was found to be 44000 nM; in the data set on BSC-1 it was 82000 nM.

For `C=CCCCCCCCCCCCCCCOCCOP(=O)(O)CO[C@H](CO)Cn1cnc2c(N)ncnc21`, the Stability result in the data set on Liver [1] and with Liver [2] was “Unstable” throughout. The selectivity ratio in [4] came out at 85; in data set [5], 85; in [7], 7.2. In addition, the EC50 was determined as 20 nM with Vaccinia virus, 20 nM in data set [6] and 320 nM with Ectromelia virus Moscow. Further, the results for the CC50 with HFF and in the data set on BSC-1 were 1700 nM and 2320 nM, respectively.

Take `CCCCCCCCCCCCCCCCOCCOP(=O)(O)CO[C@H](CO)Cn1cnc2c(N)ncnc21`: the selectivity ratio in data set [4] amounted to 156; in data set [5], 156; in data set [7], 289. Further, the EC50 amounted to 90 nM in the data set on Vaccinia virus, 90 nM in data set [6] and 140 nM in the data set on Ectromelia virus Moscow. Also, the figures for the CC50 with HFF and with BSC-1 were 14000 nM and 40500 nM, respectively.

Take `CC(C)CCCCCCCCCCCCCCOCCOP(=O)(O)CO[C@H](CO)Cn1cnc2c(N)ncnc21`: the selectivity ratio in data set [4] is 250; in [5], 250; in data set [7] it was 5960. The EC50 (in the data set with Vaccinia virus; in data set [6]; in the data set with Ectromelia virus Moscow) was 10 nM each time. Moreover, the values for the CC50 in the data set on HFF and in the data set on BSC-1 were 2500 nM and 59600 nM, respectively.

On to `CCCCCCCCCCCCCCCCOCCCOP(=O)(O)CO[C@H](CO)Cn1cnc2c(N)ncnc21`, for which the Stability result in the data set on Liver [1] and in the data set on Liver [2] was “Stable” throughout. Also, the selectivity ratio is 280 in [4], 140 in data set [5] and 1280 in data set [7]. The results for the CC50 with HFF and in the data set with BSC-1 were 2800 nM and 84700 nM, respectively. The EC50 in data set [6] was found to be 20 nM; with Ectromelia virus Moscow, 66 nM.

With `CCCCCCCCCCCCCCCCOCCCOP(=O)(O)CO[C@H](CO)Cn1ccc(N)nc1=O` [BRINCIDOFOVIR], the remaining at 1.5 h, 1 µM in [3] is 83.3%. Moreover, the Stability entry in the data set on Liver [9], in the data set with Liver [10], in the data set with Liver [11], in the data set with Liver [12], in the data set on Liver [13] and in the data set on Liver [14] was “Stable” in each case. Moreover, the selectivity ratio in data set [4] was 313; in data set [5] it was 125; in [7], 202. The 50% cytotoxic concentration (CC50) in the data set on HFF stood at 25000 nM; in the data set with BSC-1, 25300 nM. Besides, the values for the EC50 (in data set [6]; in the data set with Ectromelia virus Moscow) were 200 nM and 125 nM, respectively.
